Measured values reported in ChEMBL document CHEMBL2440020, “Design, Synthesis, and Anti-leukemic Activity of Stereochemically Defined Constrained Analogs of FTY720 (Gilenya)” (ACS Med Chem Lett, 2013).
pIC50: −log10 of the molar value. The source made the active and inactive calls. No cut-off for these calls is given here.

Columns and labels:
Assay type in all cases: functional, cell-based
[1] = Cytotoxicity against Ph-positive human SUP-B15 cells after 72 hrs by vital dye exclusion/flow cytometric analysis; conditions: SUP-B15, 72 h
In short: (§1)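 Viability of human leukaemia and prostate cancer lines, and of murine bone marrow cells expressing BCR-Abl p190, was scored by vital dye exclusion and flow cytometry after 72 h of exposure. IC50 values are given as means with SEM and were compared with the reference control by two-tailed t-test.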

CCRF-CEM = test: Cytotoxicity against Ph-negative human CCRF-CEM cells after 72 hrs by vital dye exclusion/flow cytometric analysis; in short: as §1
[2] = Cytotoxicity against BCR-ABL fusion protein 190 expressing mouse bone marrow cells after 72 hrs by vital dye exclusion/flow cytometric analysis; conditions: Bone marrow cell; in short: as §1
BV-173 = test: Cytotoxicity against Ph-positive human BV173 cells after 72 hrs by vital dye exclusion/flow cytometric analysis; conditions: BV-173, 72 h; in short: as §1
SUP-B15 = test: Cytotoxicity against Ph-positive human SUP-B15 cells at 0.1 to 10 uM after 72 hrs by vital dye exclusion/flow cytometric analysis
[3] = Downregulation of 4F2hc surface expression in Ph-positive human SUP-B15 cells at 10 uM after 72 hrs by vital dye exclusion/flow cytometric analysis
DU-145 = test: Cytotoxicity against human DU145 cells after 72 hrs by vital dye exclusion/flow cytometric analysis; conditions: DU-145, 72 h; in short: as §1
NALM-6 = test: Cytotoxicity against Ph-negative human NALM6 cells after 72 hrs by vital dye exclusion/flow cytometric analysis; conditions: NALM-6, 72 h; in short: as §1
[4] = Cytotoxicity against Ph-negative human BLIN-1 cells after 72 hrs by vital dye exclusion/flow cytometric analysis; in short: as §1
PC-3 = test: Cytotoxicity against human PC3 cells after 72 hrs by vital dye exclusion/flow cytometric analysis; conditions: PC-3, 72 h; in short: as §1

## CCCCCCCCc1ccc(CO[C@@H]2CN[C@H](CO)C2)cc1
[1]
  pIC50: 4.78
CCRF-CEM
  pIC50: 4.94
[2]
  pIC50: 5.08
BV-173
  pIC50: 4.86

## CCCCCCCCc1ccc(CO[C@H]2CN[C@H](C)C2)cc1
SUP-B15
  Activity: Active
[3]
  Activity: Active

## CCCCCCCCc1ccc(CO[C@H]2CN[C@H](CO)C2)cc1
DU-145
  pIC50: 4.97
[1]
  pIC50: 5.11
NALM-6
  pIC50: 4.82
[4]
  pIC50: 5.12
CCRF-CEM
  pIC50: 4.96
[2]
  pIC50: 5.24
PC-3
  pIC50: 4.84
BV-173
  pIC50: 4.98

## CCCCCCCCc1ccc(CO[C@@H]2CCNC2)cc1
SUP-B15
  Activity: Active
[3]
  Activity: Active

## CCCCCCCCc1ccc(CO[C@@H]2CCN[C@H]2CO)cc1
SUP-B15
  Activity: inactive

## CCCCCCCCc1ccc(CCC(N)(CO)CO)cc1 [FINGOLIMOD]
DU-145
  pIC50: 5.19
[1]
  pIC50: 5.17
NALM-6
  pIC50: 5.02
[4]
  pIC50: 5.26
CCRF-CEM
  pIC50: 5.17
[2]
  pIC50: 5.48
PC-3
  pIC50: 5.01
BV-173
  pIC50: 5.20

## CCCCCCCCc1ccc(CO[C@H]2CN[C@@H](CO)C2)cc1
[1]
  pIC50: 5.08
CCRF-CEM
  pIC50: 5.09
[2]
  pIC50: 5.40
BV-173
  pIC50: 5.01

## CCCCCCCCc1ccc(CO[C@@H]2CN[C@@H](C)C2)cc1
SUP-B15
  Activity: Active
[3]
  Activity: Active

## CCCCCCCCc1ccc(CO[C@@H]2CN[C@@H](CO)C2)cc1
DU-145
  pIC50: 4.82
[1]
  pIC50: 5.70
NALM-6
  pIC50: 4.87
[4]
  pIC50: 5.16
CCRF-CEM
  pIC50: 5.09
[2]
  pIC50: 6.30
PC-3
  pIC50: 4.87
BV-173
  pIC50: 5.42

## CCCCCCCCc1ccc(CO[C@@H]2CN[C@@H](COC)C2)cc1
SUP-B15
  Activity: Active
[3]
  Activity: Active

## CCCCCCCCc1ccc(CO[C@H]2CCNC2)cc1
SUP-B15
  Activity: Active
[3]
  Activity: Active
